Results collected from several papers.
Action: inhibitor
CDK7: Cyclin-dependent kinase 7 (CDK7, Homo sapiens, UniProt P50613)
CDK7 with cyclin H: Cyclin-dependent kinase 7, with cyclin H (CDK7, Homo sapiens, UniProt P50613)

SMILES | target | assay | conditions | inhibition [%]
COc1cccc2c(NCc3ccccc3)nc(-n3c(N)nc4ccccc43)nc12 | CDK7 | target engagement in cells, chemoproteomics | 20 mM | 2.5
Cc1ccc(-n2nc(C(C)(C)C)cc2NC(=O)Nc2ccc(OCCN3CCOCC3)c3ccccc23)cc1 | CDK7 | enzyme activity | 10 µM | 17
C=CC(=O)Nc1cc(Nc2nccc(Nc3cc(Cl)c(F)cc3C(C)(C)O)n2)c(OC)cc1N1CC[C@@H](N(C)C)C1 | CDK7 with cyclin H | enzyme activity | 1 µM | 14
c1ccc(CNc2nc(N3CCOc4ccccc43)nc3c2CCCC3)cc1 | CDK7 | target engagement in cells, chemoproteomics | 20 mM | -1.7
O=C(O)c1cc(O)c(O)c(O)c1 | CDK7 with cyclin H | enzyme activity, ADP detection | 10 µM | -3
Cn1cnc(Br)c1C1=CN(c2ncnc3[nH]cnc23)CCS1 | CDK7 | enzyme activity, radiometric | 50 nM | 21.6
COc1c2c(cc3oc(-c4ccccc4)cc(=O)c13)OCO2 | CDK7 with cyclin H | enzyme activity, ADP detection | 10 µM | 94.4
Cc1ccc(Nc2nccc(N(C)c3ccc4c(C)n(C)nc4c3)n2)cc1S(N)(=O)=O | CDK7 with cyclin H | enzyme activity | 10 µM | 34
COC(=O)[C@H]1[C@H]2C[C@@H]3c4[nH]c5cc(OC)ccc5c4CCN3C[C@H]2C[C@@H](OC(=O)c2cc(OC)c(OC)c(OC)c2)[C@@H]1OC | CDK7 with cyclin H | enzyme activity, ADP detection | 10 µM | -37.8
COc1cc(-c2cc(-c3ccc(N4CCNCC4)cc3)cnc2C)cc(OC)c1OC | CDK7 | enzyme activity | 1 µM | 2
